Test [1] deals with T1, NAD-dependent protein deacetylase sirtuin-2 (Homo sapiens, UniProt Q8IXJ6).
T1 sequence (Q8IXJ6 whole entry): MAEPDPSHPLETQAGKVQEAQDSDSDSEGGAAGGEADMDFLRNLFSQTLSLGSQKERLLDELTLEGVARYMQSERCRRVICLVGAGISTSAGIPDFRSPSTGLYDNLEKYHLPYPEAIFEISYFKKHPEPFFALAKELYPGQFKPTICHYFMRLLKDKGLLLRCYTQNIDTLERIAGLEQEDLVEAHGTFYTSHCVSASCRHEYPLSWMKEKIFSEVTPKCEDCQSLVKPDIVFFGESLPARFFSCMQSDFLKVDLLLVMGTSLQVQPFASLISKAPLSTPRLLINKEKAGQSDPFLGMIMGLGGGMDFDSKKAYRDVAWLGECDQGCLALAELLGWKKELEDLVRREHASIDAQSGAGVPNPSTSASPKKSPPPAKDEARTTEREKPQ
Put plainly: Inhibition of human recombinant SIRT2. The method, boiled down: (§1)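 Homogeneous fluorescent deacetylase assay with recombinant SIRT1 or SIRT2 (SIRT2 full-length, N-terminal His6, expressed in E. coli BL21). Inhibition taken from remaining substrate versus no-inhibitor control. Run at least in duplicate, inhibitors added from DMSO stocks.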

For test [2], the target named is T2, NAD-dependent protein deacetylase sirtuin-2 (Homo sapiens) (UniProt Q8IXJ6).
T2 sequence (whole entry): T1 sequence (Q8IXJ6 whole entry)
The test can be described thus: Inhibition of human recombinant SIRT2 at 12.5 uM. Put shortly:
as §1

Test [3] addresses T1, NAD-dependent protein deacetylase sirtuin-2. Put plainly: Inhibition of human recombinant SIRT2 by fluorescent deacetylase assay. The method, boiled down: as §1
The target of test [4] is T3, NAD-dependent protein deacetylase sirtuin-1 (Homo sapiens, UniProt Q96EB6).
T3 sequence (Q96EB6 whole entry): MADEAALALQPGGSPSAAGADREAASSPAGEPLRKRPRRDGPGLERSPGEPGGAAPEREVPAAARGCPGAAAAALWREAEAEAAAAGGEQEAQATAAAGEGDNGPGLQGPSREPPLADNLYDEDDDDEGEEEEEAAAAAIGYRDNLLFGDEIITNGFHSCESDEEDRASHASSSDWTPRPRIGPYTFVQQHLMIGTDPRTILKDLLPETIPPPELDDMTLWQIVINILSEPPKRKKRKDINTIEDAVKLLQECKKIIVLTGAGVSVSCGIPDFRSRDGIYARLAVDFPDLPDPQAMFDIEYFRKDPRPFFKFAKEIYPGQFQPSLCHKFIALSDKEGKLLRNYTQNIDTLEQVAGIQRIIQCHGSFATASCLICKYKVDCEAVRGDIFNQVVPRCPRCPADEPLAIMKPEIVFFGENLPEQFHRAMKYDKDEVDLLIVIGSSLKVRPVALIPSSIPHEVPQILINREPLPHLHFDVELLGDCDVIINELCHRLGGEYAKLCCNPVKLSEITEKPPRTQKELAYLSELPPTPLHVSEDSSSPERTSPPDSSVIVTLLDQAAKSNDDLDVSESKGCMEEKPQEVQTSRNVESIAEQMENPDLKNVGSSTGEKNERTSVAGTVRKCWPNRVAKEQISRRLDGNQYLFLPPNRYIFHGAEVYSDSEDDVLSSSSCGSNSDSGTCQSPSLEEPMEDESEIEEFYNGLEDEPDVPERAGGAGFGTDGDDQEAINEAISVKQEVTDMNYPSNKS
The test can be described thus: Inhibition of human SIRT1 by radioactive deacetylase assay. The method, boiled down:
(§2)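 Radioactive deacetylase assay with recombinant SIRT1 or SIRT2. Substrate was [3H]-acetylated histone H4 N-terminal peptide (residues 1-25). Released [3H]acetic acid quantified by scintillation counting.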

Test [5] addresses T1, NAD-dependent protein deacetylase sirtuin-2. Put plainly: Inhibition of human recombinant SIRT2 by radioactive deacetylase assay. Put shortly:
as §2

Test [6] addresses T3, NAD-dependent protein deacetylase sirtuin-1. Put plainly: Inhibition of human SIRT1. Put shortly: as §1
Test [7] has the same target. The test can be described thus: Inhibition of human SIRT1 by fluorescent deacetylase assay. The method, boiled down:
(§3)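 Homogeneous fluorescent deacetylase assay with recombinant SIRT1 or SIRT2 (SIRT2 full-length, N-terminal His6, expressed in E. coli BL21). Reaction held ZMAL substrate 10.5 µM and NAD+ 500 µM, run 4 h at 37 °C. Deacetylated product developed by tryptic digest; fluorescence read at ex 390/em 460 nm. Inhibition taken from remaining substrate versus no-inhibitor control. Run at least in duplicate, inhibitors added from DMSO stocks.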

The target in test [8] is T4, NAD-dependent protein deacetylase sirtuin-1 (Homo sapiens) (UniProt Q96EB6).
T4 sequence (whole entry): T3 sequence (Q96EB6 whole entry)
The test can be described thus: Inhibition of human SIRT1 at 50 uM. The method, boiled down: as §3

Test [9] deals with T2, NAD-dependent protein deacetylase sirtuin-2 (Homo sapiens). Put plainly: Inhibition of human recombinant SIRT2 at 50 uM. Put shortly: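 N-terminally His6-tagged full-length human SIRT2, expressed in E. coli BL21. Homogeneous fluorescent deacetylase assay with ZMAL substrate (10.5 µM) and NAD+ (500 µM), 4 h at 37 °C. Inhibitor was added from DMSO stock. After stopping, a tryptic digest developed the fluorophore (ex 390/em 460 nm). Inhibition was taken from remaining substrate versus an uninhibited control, run at least in duplicate.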

Test [10] shares this target. Put plainly: Inhibition of SIRT2 in A549 cells assessed as ability to induce hyperacetylation of tubulin by Western blot analysis. The format is cell-based. The method, boiled down: (§4)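 A549 human lung carcinoma cells grown in DMEM with 10% FBS, penicillin-streptomycin and 2 mM L-glutamine. Plated 1 day before treatment, then exposed to compound for 6 h. Cells washed with PBS and lysed in buffer containing 400 nM TSA. Lysates run on 10% SDS-PAGE and western blotted for acetylated alpha-tubulin against total alpha-tubulin.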

For test [11] the target is unchanged. Put plainly: Inhibition of SIRT2 in A549 cells assessed as ability to induce hyperacetylation of tubulin by Western blot analysis at 0.1 uM. Format: cell-based. Put shortly:
as §4
(In general: Immunoblotting shows a protein as a band on a membrane.)

Molecules are shown by their SMILES. Calls of active or inactive are those of the source. No cut-off for these calls is given here.

With `Cn1c2ccccc2c2c3c(c4c5ccccc5n(CCC#N)c4c21)CNC3=O` [GO-6976], the IC50 in test [1] was more than 100 µM. On to `O=C(O)c1cc(NCc2cc(O)ccc2O)ccc1O`, for which, in [2], the inhibition was more than 60%.

For `CN1C(=O)C(c2c[nH]c3ccccc23)=C(c2c[nH]c3ccccc23)C1=O`, the IC50 in test [3] is 33 µM; in test [1] it was 33 µM; in test [4], 15.7 µM; in [5], 24.1 µM; in [6], more than 50 µM; in test [7] it was more than 50 µM. Turning to `O=C1NC(=O)C2=C1c1cn(c3ccccc13)CCOC(C(O)CO)CCn1cc2c2c(F)cccc21` (stereo unspecified), the IC50 in test [1] is more than 50 µM. The outcome in test [8] was inactive. Turning to `O=C1Cc2c([nH]c3ccc(Br)cc23)-c2ccccc2N1` [KENPAULLONE], the IC50 in test [1] is more than 100 µM. As for `O=C1Nc2ccc(I)cc2C1=Cc1cc(Br)c(O)c(Br)c1`, the inhibition in test [2] was more than 60%. Consider `CCCCCCCn1cc(C2=C(c3cn(CCCCCCC)c4ccccc34)C(=O)N(C)C2=O)c2ccccc21`, for which the IC50 in test [1] was more than 100 µM. For the molecule `O=C1NC(=O)C(c2c[nH]c3cccc(F)c23)=C1c1cn(CCOC(CCO)C2COC3(CCCCC3)O2)c2ccccc12` (stereo unspecified), the IC50 in [1] came out at 2.5 µM. The molecule also came in with an inhibition in test [8] of 71.9%. For the molecule `O=C1NC(=O)C(c2c[nH]c3cccc(F)c23)=C1c1cn(CCOC(CCO)C(O)CO)c2ccccc12` (stereo unspecified), the IC50 in [1] was found to be 9.5 µM. Besides, in test [8], the inhibition turned out to be 29.9%. For the molecule `ONC1=Nc2ccccc2-c2[nH]c3ccc(Br)cc3c2C1`, in test [9], the inhibition came to 43.1%. On to `O=C1Cc2c([nH]c3ccccc23)-c2ccccc2N1` [PAULLONE], for which, in test [10], the outcome was Active. Besides, the IC50 turned out to be 8 µM in test [4] and 50 µM in test [7]. This molecule showed an inhibition in test [8] of 49.4%. `CC(=O)c1c(O)c(C)c(O)c(Cc2c(O)c3c(c(C(=O)/C=C/c4ccccc4)c2O)OC(C)(C)C=C3)c1O`: in [2], the inhibition was more than 60%. Take `CN1C(=O)C(c2cn(CCCCCCCO)c3ccccc23)=C(c2cn(CCCCCCCO)c3ccccc23)C1=O`: the IC50 in test [1] is more than 100 µM.

Take `Oc1cc(O)cc(/C=C/c2ccc(O)c(O)c2)c1`: the inhibition in test [2] is more than 60%.

With `CN(C)CCCn1cc(C2=C(c3c[nH]c4ccccc34)C(=O)NC2=O)c2ccccc21` [GF-109203], the IC50 in [3] is 7.3 µM; in test [1], 7.3 µM; in test [4], 23 µM; in test [5], 11.7 µM; in test [6], more than 50 µM; in test [7], more than 50 µM. For the same molecule, the inhibition in test [2] is more than 60%.

Regarding `O=C1NC(=O)C(c2cn(CCOC(CCO)C3COC4(CCCCC4)O3)c3ccccc23)=C1c1c[nH]c2ccccc12` (stereo unspecified), the IC50 in [1] turned out to be 2.8 µM. This molecule displayed an inhibition in test [8] of 77.5%. `CN(C)C[C@H]1OCCn2cc(c3ccccc32)C2=C(C(=O)NC2=O)c2cn(c3cccc(F)c23)C[C@H]1F`: the IC50 in test [1] is more than 50 µM. For the same molecule, the outcome in test [8] was inactive. As to `NC(=O)c1cccnc1`, in test [8], the inhibition was found to be 10.6%.

For `O=C1NC(=O)C2=C1c1cn(c3ccccc13)CC[C@@H](C1COC3(CCCCC3)O1)OCCn1cc2c2c(F)cccc21` (stereo partly specified), in test [1], the IC50 was 20.8 µM. The molecule further came in with an inhibition in [8] of 55.7%. As for `O=C1NC(=O)C(c2c[nH]c3ccccc23)=C1c1c[nH]c2ccccc12` [RO-316233], in test [1], the IC50 came to 4.7 µM. The inhibition in [8] worked out at 52.7%. For `O=C1C(c2c[nH]c3ccccc23)=C(c2c[nH]c3ccccc23)C(=O)N1Cc1ccccc1`, in test [1], the IC50 is 40 µM. Regarding `C=CC(=O)c1ccc2ccccc2c1`, the inhibition in [2] is more than 60%. With `CN1CCCC1CCn1cc(C2=C(c3c[nH]c4ccccc34)C(=O)NC2=O)c2ccccc21` (stereo unspecified), in [1], the IC50 stood at 8.3 µM. Also, the inhibition in [8] turned out to be 58.2%. Turning to `CN1C(=O)C(c2cn(Cc3ccccc3)c3ccccc23)=C(c2cn(Cc3ccccc3)c3ccccc23)C1=O`, in [1], the IC50 amounted to 78.3 µM. Consider `COCc1cc(-c2c(COC)cc(O)c(O)c2O)c(O)c(O)c1O`, for which the inhibition in test [2] is more than 60%.

As to `O=Nc1c(-c2c(O)[nH]c3ccccc23)[nH]c2ccccc12`, the inhibition in test [2] was more than 60%. Turning to `CN[C@@H]1C[C@H]2O[C@@](C)([C@@H]1OC)n1c3ccccc3c3c4c(c5c6ccccc6n2c5c31)C(=O)NC4`, the result in [9] was inactive. As for `CC(/C=C/C(=O)NO)=C\[C@@H](C)C(=O)c1ccc(N(C)C)cc1`, the outcome in test [11] was Active. Take `COC(=O)/C=C/c1cc(O)ccc1O`: in test [2], the inhibition is more than 60%.

In general, IC50 refers to the point on the concentration scale where inhibition reaches its midpoint. By inhibition is commonly meant the share of the control response that was lost under treatment.

Values taken from ChEMBL document CHEMBL1137294, “Adenosine mimetics as inhibitors of NAD+-dependent histone deacetylases, from kinase to sirtuin inhibition” (J Med Chem, 2006).
